Screening results: PubChem BioAssay, several laboratories
Only some compounds are listed: those with a hit (about 1.2% of all), similar ones and a draw of the others.
CRFBP-R2 block: antagonists of CRF-binding protein/CRF-R2 receptor complex; inhibition, % at 11.8 µM; 0.59% of 350,000 active; HEK293 CRF-R2/CRF-BP, CRF-induced calcium fluorescence; AID 588475;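 active = inhibition of the ligand-induced calcium signal above about 50% at the single tested concentration, limit read from the data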
CRFBP-R2 agonist: CRF-BP/CRF-R2 complex agonism. HEK293 CRF-R2/CRF-BP, calcium dye fluorescence (FLIPR); percent of saturating CRF peptide response. activation, % at 13.2 µM. 0.46% of 350,000 active. AID 588473;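 active = activation of at least 50%, plus an integration ratio under a set limit after plate pattern correction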;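 note: plate controls were neutral control wells without compound for no effect and CRF at EC100 for full effect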
zfTRPN1 agonist: zebrafish TRPN1 (NompC) channel agonism | HEK293 zebrafish TRPN1-YFP, Fluo-8 calcium fluorescence; 100% = response to 87 µM carbachol | activation, % at 3 µM | 0.18% of 220,000 active;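 active = activation above its plate's cutoff, the mean activation of test wells on that plate plus 3 SD, cut at about 19% in these data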;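 note: 0% = DMSO alone and 100% = 87 µM carbachol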
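System: zebrafish TRPN1-YFP in HEK293 cells / Dosing: 3 µM single point / Timing: dye loading 1 h at 37 °C, then 30 min room temperature / Signal: Fluo-8 calcium fluorescence, excitation 470-495 nm, emission 515-575 nm / Read-out basis: percent activation from peak over basal fluorescence ratio, control-normalized / Control set: high carbachol 87 µM, low DMSO alone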
TRPML3 ag: activates the human TRPML3 channel; AID 1448; HEK293 TRPML3-YFP, Fluo-8 calcium fluorescence; 100% = the carbachol control signal; 0.29% of 220,000 active; activation, % at 3 µM; Q8TDD5;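 active = activation above its plate's cutoff, the mean activation of the plate's test wells plus 3 SD, cut at about 12% in these data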;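 note: 0% = DMSO only wells and 100% = carbachol wells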
Target sequence (Q8TDD5 whole entry, looked up): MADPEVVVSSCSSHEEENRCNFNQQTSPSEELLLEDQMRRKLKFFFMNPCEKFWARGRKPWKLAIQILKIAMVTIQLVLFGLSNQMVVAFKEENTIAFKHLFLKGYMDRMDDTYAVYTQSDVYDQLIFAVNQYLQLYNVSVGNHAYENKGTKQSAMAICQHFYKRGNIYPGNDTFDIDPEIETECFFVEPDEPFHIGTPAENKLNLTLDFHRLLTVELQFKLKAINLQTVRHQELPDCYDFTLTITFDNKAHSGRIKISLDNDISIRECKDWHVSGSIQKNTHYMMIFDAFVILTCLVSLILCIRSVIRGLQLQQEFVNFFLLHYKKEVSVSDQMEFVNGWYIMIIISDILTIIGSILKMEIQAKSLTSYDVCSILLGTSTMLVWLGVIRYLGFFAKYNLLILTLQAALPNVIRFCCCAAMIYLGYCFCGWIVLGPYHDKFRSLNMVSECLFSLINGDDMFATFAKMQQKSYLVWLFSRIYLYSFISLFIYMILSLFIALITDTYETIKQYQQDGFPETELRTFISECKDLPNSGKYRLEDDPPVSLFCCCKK
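Material: TRPML3-YFP stable HEK293 cells | Dosing: One concentration, 3 µM nominal, 0.3% DMSO | Timing: 125 s total fluorescence read per well | Technique: Fluo-8 calcium dye fluorescence, ex 470-495, em 515-575 nm | Measure: Percent activation from peak-to-basal fluorescence ratio, scaled between DMSO and carbachol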
The depositor's hits bear a star; / = no result shown.

SMILES	CRFBP-R2 block	CRFBP-R2 agonist	zfTRPN1 agonist	TRPML3 ag
Cc1cccc(C)c1NC(=O)c1ccc(-c2ccc(Cl)cc2Cl)o1	24.0	4.4	-1.1	-0.6
CC(=O)N1N=C(C)CC1c1ccc(OCc2ccccc2)cc1 (stereo not given)	52.3*	-4.6	0.5	0.4
O=C(Nc1cc(C(=O)Nc2ccccc2C(=O)O)cc(C(=O)Nc2ccccc2C(=O)O)c1)c1ccccc1	103.6*	0.5	/	/
C[C@@H]1CCCCO[C@@H](CN(C)CC2CC2)[C@@H](C)CN([C@H](C)CO)C(=O)c2cc(N(C)C)ccc2O1	65.7*	0.5	/	/
Cc1cc(C)cc(OCCCC(=O)O)c1	13.1	-1.8	-0.2	1.3
O=C(Nc1cc(C(F)(F)F)cc(C(F)(F)F)c1)Nc1cnn(-c2ccc([N+](=O)[O-])cc2)c1C(F)(F)F	-29.3	58.2*	-2.2	1.1
O=C(CSc1ccc2nnc(-c3cccnc3)n2n1)Nc1ccc(F)cc1	7.4	0.2	/	/
CNC(=S)NCCc1c[nH]c2ccc(OC)cc12	2.0	0.0	0.9	0.4
CCOc1ccc(CN2CCNC(=O)C2CC(=O)NCCCn2ccnc2)cc1 (stereo not given)	7.5	0.3	0.9	0.7
Cc1ccc(S(=O)(=O)N(CC(=O)Nc2ccccc2C(=O)O)c2cccc(Cl)c2C)cc1	50.3*	2.0	-0.7	0.6
COc1ccc(OCc2nnc(SCC(=O)O)n2N)cc1	15.5	-0.9	0.6	1.2
CCN1CCN(Cc2c(O)ccc3c2O/C(=C\C=C\c2ccccc2OC)C3=O)CC1	-60.8	74.3*	7.8	5.4
CC(C)c1ccc2[nH]c3c(c2c1)CCCC3=O	-9.1	0.7	-2.2	-0.2
COc1cccc(NC(=O)C2CCCN(S(=O)(=O)c3ccc(-n4cnnn4)cc3)C2)c1 (stereo not given)	86.3*	0.3	0.8	0.6
Cc1ccccc1NC(C)C(=O)N/N=C/c1ccccc1OCc1cccc(Br)c1 (stereo not given)	-11.2	-0.5	-1.0	-1.1
CCOC(=O)c1cc(C#N)c(SC)nc1-c1ccccc1	11.5	2.1	-2.2	-0.6
CC1CN(C(c2ccco2)c2sc3ncnn3c2O)CC(C)O1 (stereo not given)	82.0*	0.2	0.8	0.7
CC(=O)OCC(=O)Nc1ccc([N+](=O)[O-])cc1Cl	5.9	-1.2	-0.1	0.6
COc1ccc(NC(=O)CCN2C(=O)C3CC=CCC3C2=O)cc1S(=O)(=O)N1CCCCC1 (stereo not given)	12.9	-1.7	/	/
NC(=S)N/N=C/c1ccc(-c2ccc(SC(F)F)cc2)o1	58.1*	0.5	-1.5	0.1
COc1cc(OC)cc(C(=O)NC(=S)NNC(=O)[C@H]2C[C@@H]2c2ccccc2)c1	-52.0	162.9*	33.8*	18.6*
O=C(Cc1ccccc1)Nc1ccc(NC(=S)NC(=O)c2ccccc2)cc1	-66.9	4.8	/	/
COc1ccc(NC(=O)CN(C)S(=O)(=O)c2ccc(C)cc2)c([N+](=O)[O-])c1	-8.5	3.8	0.8	0.5
CC(=O)Nc1ccc(CN2CCCC(CO)(Cc3cccc(Cl)c3)C2)cc1 (stereo not given)	-41.0	55.5*	3.5	-0.5
CCCn1nnc(NC(=O)c2ccc(OC)cc2)n1	-23.3	0.3	0.9	0.8
SMILES	CRFBP-R2 block	CRFBP-R2 agonist	zfTRPN1 agonist	TRPML3 ag
COc1ccc(-c2c(C)nn3c(N4CCOCC4)cc(C)nc23)cc1OC	12.7	-1.2	/	/
CC(C)(C)c1cc(C(=O)NNC(=O)Nc2cccc(Cl)c2)n(Cc2ccccc2)n1	51.0*	0.6	-2.5	-1.0
O=C1c2ccccc2-c2nnc(-c3ccc(O)cc3)cc21	103.1*	-1.1	-1.3	-0.2
COc1ccc(S(=O)(=O)NCC(c2cccnc2)N2CCN(c3ccccc3)CC2)cc1C (stereo not given)	-34.9	-3.7	-1.6	-0.6
Cc1[nH]c2ccccc2c1C(=O)CN1CCCCC1C (stereo not given)	19.2	74.4*	1.9	1.1
Cc1cc(NC(=O)Cn2nc3c(cc2=O)CCCC3)ccc1Br	54.9*	0.1	0.1	0.0
Cc1ccccc1NC(=O)c1ccc(-c2ccc(Cl)cc2Cl)o1	66.2*	-3.0	-0.4	-0.3
COC(=O)CSC1=C(C#N)C(c2ccc(Cl)cc2)C(C(=O)OC)C(=O)N1 (stereo not given)	58.1*	-1.4	-1.9	-1.0
CCCCCCc1cc2cc(C(=O)OCC)c(=O)oc2cc1O	-14.9	20.7	1.8	1.0
COC(=O)C1CCN(C(=O)COC(=O)c2cc([N+](=O)[O-])ccc2N2CCOCC2)CC1	104.9*	0.1	/	/
CS(=O)(=O)NCCNc1ncc(C(F)(F)F)cc1Cl	4.2	-1.7	0.2	1.8
CCOc1nc(C)ccc1-c1noc(-c2ccccn2)n1	111.3*	-1.1	0.1	0.5
N#CCc1ccc(NS(=O)(=O)c2cccs2)cc1	111.5*	-0.1	1.4	0.1
Cc1ccc(CNC(=O)c2cccc3c2C(=O)c2ccc(N4CCCCC4)cc2S3(=O)=O)cc1	-18.5	57.2*	/	/
CC(C)(C)c1ccc(C(=O)OC/C(O)=C(\C#N)c2nc3ccccc3s2)cc1	37.6	26.4	0.3	0.8
N#Cc1ccc(C(=O)Nc2nnc(-c3cccs3)o2)cc1	16.8	0.6	-0.2	0.7
O=[N+]([O-])c1ccc(NC(=S)NCc2ccc(F)cc2)cc1	67.5*	8.1	/	/
O=C(CC1C(=O)NCCN1Cc1ccccc1C(F)(F)F)NCCn1cccn1 (stereo not given)	0.2	2.9	-0.2	0.4
CCOC(=O)CN1C(=O)S/C(=C/c2ccc(N3CCCCC3)o2)C1=O	-54.5	33.0	2.0	1.3
COc1cc(C(=O)NNC(=O)COc2ccccc2Cl)ccc1OCC(=O)N1CCOCC1	2.7	-1.0	/	/
COc1ccc(C(=O)COC(=O)[C@H](C)NS(=O)(=O)c2ccc(NC(C)=O)cc2)cc1OC	-10.8	2.5	/	/
Cc1cc(C(=O)COc2cccc3cccnc23)c(C)n1C	-135.8	189.8*	1.8	0.8
CN(C)C(=O)C1CC(=O)OC12CCCCC2 (stereo not given)	113.6*	-1.2	1.8	0.3
COc1ccc(/C=C(\C#N)c2nc3ccccc3[nH]2)cc1O	-10.5	-0.8	/	/
COc1ccc(/C=C/C(=O)O/N=C(\N)c2cccnc2)cc1OC	2.6	-2.9	-0.6	0.3
Cc1c(Cl)cc(C(C)C)c(O)c1CN1CCOCC1	-31.0	-1.7	/	/
N#Cc1c(C(F)(F)F)cc(-c2ccc(F)cc2)[nH]c1=O	20.0	0.1	-0.8	0.4
COC(=O)c1ccc2c(c1)C(C)(C)C(/C=C/c1ccc(O)cc1)=[N+]2C	-136.8	51.2*	7.0	5.2
CCOc1ccc(NC(=O)CSc2ccc3nnc(-c4cccnc4)n3n2)cc1	125.0*	0.6	/	/
O=C(COC(=O)c1ccncc1)Nc1cc(S(=O)(=O)N2CCOCC2)ccc1Cl	67.2*	-1.8	/	/
